These results are taken from ChEMBL document CHEMBL4513216, “Probing the Open Global Health Chemical Diversity Library for Multistage-Active Starting Points for Next-Generation Antimalarials” (ACS Infect Dis, 2020).

Each structure is given as a SMILES string.

The data set is described as follows: Toxicity liver stage against HepG2, at 10uM. It counts as cell-based. The following applies: human, HepG2-A16-CD81EGFP cells; read-out: INHIBITION
The arrangement: test concentration 10 uM, cell line HepG2-A16-CD81EGFP. The gist of the method:
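Uninfected HepG2-A16-CD81EGFP cells, 3 × 10^3 per well, 1536-well, plated on prespotted compound at 10 μM final, parasite-free screening media added to match infected plates; puromycin 10 μM positive, DMSO 0.5% negative; run in parallel with 48 h PbLuc assay at 37 °C, 5% CO2; viability by CellTiter-Glo luminescence, normalized to controls.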
Turning to `CCn1nc2c(cc1=O)CN(CCOc1ccccc1C#N)CC2`, the cytotoxicity at 10 µM turned out to be 19.2%.

Regarding `O=S(=O)(Nc1cn[nH]c1)c1ccc(F)c(Br)c1`, the cytotoxicity at 10 µM was -11.5%.

On to `CC(=O)N(Cc1ccoc1)C1CCCCC1`, for which the cytotoxicity at 10 µM was -2.86%.

With `CCS(=O)(=O)CCCN1CCSCC1c1ccc(Cl)cc1` (stereo not drawn), the cytotoxicity at 10 µM was -5.05%.

As to `CCc1ncc2c(n1)CN(CC(=O)NC1CCCCNC1=O)CC2` (stereo not drawn), the cytotoxicity at 10 µM was 6.61%.

In the case of `CC(Cn1cccn1)NCc1ccc(Cl)s1` (stereo not drawn), the cytotoxicity at 10 µM was -8.12%.

Take `Cc1cc(C)nc(NC2CCC(=O)N(C)C2)n1` (stereo not drawn): the cytotoxicity at 10 µM is -4.83%.

`O=C(COC1CCCC1)N1CCCN(c2ncccn2)CC1`: the cytotoxicity at 10 µM was determined as 15.9%.

Take `CSC(C)C(=O)NS(=O)(=O)CCc1ccccc1` (stereo not drawn): the cytotoxicity at 10 µM amounted to 2.88%.

`CC(C)(C)CC(=O)NCC(=O)Nc1ccn(Cc2ccccc2)n1`: the cytotoxicity at 10 µM was determined as 7.08%.

In the case of `CCC=C(C)C(=O)NCCc1csc(N2CCCC2)n1`, the cytotoxicity at 10 µM worked out at 18.7%.

For `COc1ccc(CCC(=O)NCCN2CCC(c3cccs3)CC2)cc1`, the cytotoxicity at 10 µM was 4.59%.

`Cc1cc(CN[C@@H](C)C(N)=O)c(C)s1`: the cytotoxicity at 10 µM is -6.55%.

In the case of `CCC(CC)CNCC1(S(C)(=O)=O)CCOCC1`, the cytotoxicity at 10 µM came to 0.354%.

In the case of `Cc1cnc(N2CC(C(=O)N3CCOCC3)C3(CCOCC3)C2)nc1` (stereo not drawn), the cytotoxicity at 10 µM turned out to be 4.47%.

Take `Cc1ncsc1C(=O)N(Cc1ccccc1)C1CC1`: the cytotoxicity at 10 µM was -6.48%.

`CC(=O)N1CCCC1c1nc(N(C)C)ncc1-c1ccccc1` (stereo not drawn): the cytotoxicity at 10 µM was 6.12%.

Turning to `COCCn1cnc2c(F)cc(Br)cc2c1=O`, the cytotoxicity at 10 µM was -0.62%.

`CCc1ccc(-n2nnc(C(=O)O)c2-c2ccncc2)cc1`: the cytotoxicity at 10 µM was determined as 3.02%.

In the case of `CN1CC2(CCN(C(=O)c3ccc4c(=O)n(C)cnc4c3)CC2)CC1=O`, the cytotoxicity at 10 µM stood at 5.58%.

In the case of `COCCN1CCCC1c1nccnc1Nc1nc(C)cs1` (stereo not drawn), the cytotoxicity at 10 µM was 6.02%.

For `COCC(=O)N1CCC(c2cc3ncccc3c(O)n2)CC1`, the cytotoxicity at 10 µM is -22.7%.

`COc1ccnc(NC(Cc2ccccc2)C(=O)N(C)C)n1` (stereo not drawn): the cytotoxicity at 10 µM came out at 6.39%.

Take `Cc1cccc(NC2CCN(C(=O)Nc3cc(C)on3)CC2)n1`: the cytotoxicity at 10 µM is -13.7%.

For the compound `COCCCNC(=O)c1ccccc1-n1cc(CN(C)C)cn1`, the cytotoxicity at 10 µM was -22.4%.

Turning to `O=C1CC2(CCCNC2)C(=O)N1Cc1ccc(F)cc1` (stereo not drawn), the cytotoxicity at 10 µM was found to be 1.65%.

For the compound `CC(C)=CCN1C[C@@H]2CC[C@H]1CN(C(=O)c1ccc(S(N)(=O)=O)cc1)C2`, the cytotoxicity at 10 µM is -5.96%.

On to `Cc1nc(CN(C)Cc2nc(-c3ccccc3)no2)co1`, for which the cytotoxicity at 10 µM is -1.86%.

In the case of `CCN1CCC(CNC(=O)C2(c3cccc(C)c3)CCCCC2)CC1`, the cytotoxicity at 10 µM was -11.8%.

For the compound `O=C(Cc1ccc(Cl)cc1)N[C@@H]1CCC[C@@H](O)[C@@H]1O`, the cytotoxicity at 10 µM was 2.3%.

`NCCc1n[nH]c(=O)n1-c1cccc2ccccc12`: the cytotoxicity at 10 µM was 3.96%.

As for `CC(c1ccc(F)cc1F)N1CCN(CCC(=O)NC(N)=O)CC1` (stereo not drawn), the cytotoxicity at 10 µM was -8.58%.

On to `O=C(c1cc(COc2ccc3c(c2)OCO3)[nH]n1)N1CC=CC1CO` (stereo not drawn), for which the cytotoxicity at 10 µM was -6.49%.

Regarding `O=C(CCC(=O)N1CCOCC1c1ccccc1)c1cccs1` (stereo not drawn), the cytotoxicity at 10 µM is -1.26%.

For `COCCN1CCC(CNC(=O)c2c[nH]c(=O)c(Cl)c2)CC1`, the cytotoxicity at 10 µM was 9.05%.

As to `CCOc1nn(CC)cc1-c1nnc(SCc2ccccn2)n1C`, the cytotoxicity at 10 µM is -2.95%.

Regarding `Cc1[nH]c2cc(C3CCCCN3C(=O)C3CC3)nn2c(=O)c1C` (stereo not drawn), the cytotoxicity at 10 µM was -5.34%.

Take `c1ccn(Cc2nnc3n2CCCN(c2cnccn2)C3)c1`: the cytotoxicity at 10 µM was -2.2%.

As to `CCn1nnc2c1C(COCCN(C)C)CN(Cc1ccc(C)s1)C2` (stereo not drawn), the cytotoxicity at 10 µM was determined as 4.44%.

In the case of `Cc1cnc(C(=O)N2CCCC3(CCN(c4cnn(C)c4)C3=O)C2)cn1` (stereo not drawn), the cytotoxicity at 10 µM was -5.79%.

With `CC1CCc2nn(CCNC(=O)C3CCCC3)c(=O)cc2C1` (stereo not drawn), the cytotoxicity at 10 µM worked out at 7.71%.

With `CC(C)c1nc(C2CCCN(C(=O)c3ccc4[nH]nnc4c3)C2)no1` (stereo not drawn), the cytotoxicity at 10 µM was determined as 7.34%.

For the compound `Cc1ccc(NC2CCN(C(=O)c3cccnc3N(C)C)CC2)nn1`, the cytotoxicity at 10 µM was -12.1%.

As to `CCc1nc(Nc2ccc(C(=O)NC)cc2)c2c(n1)c(C)nn2CC`, the cytotoxicity at 10 µM was 9.38%.

With `Cc1ccc(C)c(S(=O)(=O)NC(=O)COc2cccc(C#N)c2)c1`, the cytotoxicity at 10 µM amounted to 9.7%.

With `Cc1ccc(CN2CCc3ncnc(C4CC4)c3CC2)s1`, the cytotoxicity at 10 µM was determined as 4.63%.

`COc1ccc(CNc2ncc(-c3cc(C)no3)c(C(C)C)n2)cc1`: the cytotoxicity at 10 µM is 2.73%.

As for `CCC(C)(C)NC(=O)Cn1nnc(CN(C)C(=O)c2ccccc2)n1`, the cytotoxicity at 10 µM is 9.74%.

For `N#Cc1ccc(NCCCOCC2CCCO2)c(F)c1` (stereo not drawn), the cytotoxicity at 10 µM came out at 0.536%.

Turning to `O=C(c1ccc2[nH]nnc2c1)N1CCC(Nc2cccnn2)CC1`, the cytotoxicity at 10 µM is -1.49%.

Consider `NC(=O)CCNCc1c(Cl)cccc1N1CCCC1`, for which the cytotoxicity at 10 µM amounted to 8.15%.

Regarding `Cc1nn(C)c(Oc2ccc(Cl)cc2)c1CN1CC[C@H](CO)[C@@H](O)C1`, the cytotoxicity at 10 µM is -10.5%.

Take `Cc1nc(C)n(CC2CN(CCc3ccncc3)CCO2)n1` (stereo not drawn): the cytotoxicity at 10 µM was -14.7%.

In the case of `CN(Cc1ccco1)C(=O)NC1CCCN(c2ncccn2)C1` (stereo not drawn), the cytotoxicity at 10 µM is -13.6%.

With `Cc1nc(-c2ccoc2)n(CC(=O)N(C)CC(C)C)c1C`, the cytotoxicity at 10 µM is -4.5%.

In the case of `CSCCC(=O)N1CCN(CC(C)(C)O)CC1`, the cytotoxicity at 10 µM was -5.85%.

With `O=S(=O)(CC1CCCCC1)NCc1ccnc(O)c1`, the cytotoxicity at 10 µM came out at 6.54%.

Regarding `CCSc1ccc(NC(=O)N2CCCC2c2ccncc2)cn1` (stereo not drawn), the cytotoxicity at 10 µM was -8.88%.

For `Cc1ccc(CN2CCNC(=O)C2CC(=O)N2CCSCC2)o1` (stereo not drawn), the cytotoxicity at 10 µM turned out to be 4.48%.

Consider `CC(C)c1noc(CNC2CCCN(Cc3noc(C4CC4)n3)C2)n1` (stereo not drawn), for which the cytotoxicity at 10 µM was -3.19%.

On to `Cc1cc(NC(=O)N(CCC#N)CCCN(C)C)ccc1F`, for which the cytotoxicity at 10 µM is -57.7%.

In the case of `CCSCCC(=O)Nc1ncn(Cc2cccnc2)n1`, the cytotoxicity at 10 µM was 25.1%.

On to `CN(Cc1ncc(-c2ccccc2)o1)CC1CCCN1c1cccnn1` (stereo not drawn), for which the cytotoxicity at 10 µM worked out at 3.75%.

On to `Cn1c(CCC(=O)N2CCCC3(CC2)CNC(=O)O3)nc2cccnc21` (stereo not drawn), for which the cytotoxicity at 10 µM is -3.56%.

Regarding `CCOc1ncccc1NC(=O)c1sccc1C`, the cytotoxicity at 10 µM was -16.1%.

Regarding `COC[C@]12COC[C@H]1CN(Cc1cc(OC)cc(OC)c1)C2`, the cytotoxicity at 10 µM is -6.33%.

On to `O=C(NC1CCN(c2ccccc2OC(F)F)C1)c1cccnc1` (stereo not drawn), for which the cytotoxicity at 10 µM was found to be 6.89%.

On to `Cc1ccccc1N1CCCN(C(=O)CCc2cccnc2)CC1`, for which the cytotoxicity at 10 µM was -9.2%.

As to `COc1ccc(CN(C)[C@@H]2CN(C(=O)c3cccnc3)C[C@H]2O)cc1`, the cytotoxicity at 10 µM is 10.9%.

Consider `CN(C)Cc1cncc2c1CCN(C1CCOCC1)C2`, for which the cytotoxicity at 10 µM was 11.1%.

Take `CN(Cc1cnn(C)c1)C(=O)Cc1ccc2c(c1)OCCO2`: the cytotoxicity at 10 µM was found to be 2.45%.

Consider `CC(C)Cc1ccc(S(=O)(=O)Nc2ccc(=O)n(C)c2)cc1`, for which the cytotoxicity at 10 µM is 46.3%.

On to `Cc1ccc(C(=O)NCC(O)c2cccc(F)c2)c(=O)[nH]1` (stereo not drawn), for which the cytotoxicity at 10 µM is -2.83%.

Regarding `Cc1nsc(N2CCN(Cc3cccc(F)c3)CC2)n1`, the cytotoxicity at 10 µM worked out at 2.74%.

Take `Cc1ccc(CNC(C)c2ccc3[nH]c(=O)[nH]c3c2)s1` (stereo not drawn): the cytotoxicity at 10 µM is -10.7%.

For `Cc1cc(Cc2ccc(S(=O)(=O)N3CCOCC3)cc2)c(=O)[nH]n1`, the cytotoxicity at 10 µM is -13.1%.

For the compound `CC1CCN(S(=O)(=O)N2CCCC(c3cccc(C(=O)O)c3)C2)CC1` (stereo not drawn), the cytotoxicity at 10 µM was -13.3%.

In the case of `Cc1ccccc1[C@@H]1CN(Cc2c(C)noc2C)C[C@H]1C(=O)O`, the cytotoxicity at 10 µM was -7.74%.

`COCc1ncn2c1CN(S(=O)(=O)c1cccc(F)c1)CC2`: the cytotoxicity at 10 µM was 4.06%.

`Cc1ccc(C(=O)N2Cc3ccccc3OC3(CCOCC3)C2)cn1`: the cytotoxicity at 10 µM is -25.8%.

Regarding `O=C(c1ccc[nH]1)N1CCc2ccc(S(=O)(=O)N3CCOCC3)cc2C1`, the cytotoxicity at 10 µM was 3.99%.

Regarding `Cc1ccc(N2CCC3(CCN(C(=O)N(C)C)CC3)CC2)nn1`, the cytotoxicity at 10 µM is 5.73%.

Consider `CC(C)c1nc(C2CCCN2C(=O)c2cc(Cl)c[nH]2)no1` (stereo not drawn), for which the cytotoxicity at 10 µM was found to be 0.585%.

For the compound `O=C(NC1CCCC1)c1cc(Sc2ncccn2)ccn1`, the cytotoxicity at 10 µM is -12.3%.

`Cc1noc(CNc2cccc(C(=O)N3CCCC(O)C3)c2)n1` (stereo not drawn): the cytotoxicity at 10 µM is -0.961%.

Turning to `CN1CCN(C[C@@H]2OC[C@H]3CN(Cc4cccc(F)c4)CC[C@H]32)CC1`, the cytotoxicity at 10 µM was -10.3%.

For the compound `Cc1cc(C(=O)N2CCC3(CC2)C(=O)NCCN3CC(C)C)c(C)o1`, the cytotoxicity at 10 µM was 9.61%.

Regarding `O=C(CC1CCCC1)N1C[C@@H]2C[C@@H]1CN2`, the cytotoxicity at 10 µM was -0.714%.

As to `CC(NCCc1nccn1Cc1ccccc1)c1cccs1` (stereo not drawn), the cytotoxicity at 10 µM stood at 3.68%.

Consider `CNc1cc(C2CCCN2S(=O)(=O)c2cccc(F)c2)ccn1` (stereo not drawn), for which the cytotoxicity at 10 µM was -22.7%.

Consider `Cc1nn(C(C)C)c(C)c1S(=O)(=O)Nc1cccc(C(=O)O)c1`, for which the cytotoxicity at 10 µM was found to be 9.53%.

Consider `Cc1cnn(CC2CN(Cc3nc(-c4ccco4)no3)CCO2)c1` (stereo not drawn), for which the cytotoxicity at 10 µM was -20.3%.

Consider `O=C([C@@H]1CCS(=O)(=O)[C@@H]2CN(c3ncccn3)C[C@@H]21)N1CCOCC1`, for which the cytotoxicity at 10 µM was -100%.

As to `CN1CCC(NC(=O)c2cc(F)cc(Cl)c2O)C1=O` (stereo not drawn), the cytotoxicity at 10 µM was 3.09%.

Take `COc1cccc(-c2ncc(CN3CC[C@H](CO)[C@@H](O)C3)s2)c1`: the cytotoxicity at 10 µM was 4.23%.

Take `CC(=O)N1CCN(C(=O)Nc2cnc3c(cnn3C(C)C)c2)CC1`: the cytotoxicity at 10 µM was -0.192%.

Take `COCCN1CCC(C(=O)c2cc(F)ccc2F)CC1`: the cytotoxicity at 10 µM is -9.47%.

As to `Cc1cc(O)cc(C2CCCN2C(=O)c2ccn(C)n2)n1` (stereo not drawn), the cytotoxicity at 10 µM is -2.82%.
